Laboratory results reported in ChEMBL document CHEMBL1250451, “Mechanistic insights into a Ca2+-dependent family of alpha-mannosidases in a human gut symbiont” (Nat Chem Biol, 2010).
pKi: −log10 of the molar value.

What was measured:
Assay type in all cases: protein assay
[1] = target: T1, Alpha-1,2-mannosidase (BT_2199) (Bacteroides thetaiotaomicron, UniProt Q8A5N9); test: Inhibition of Bacteroides thetaiotaomicron GH92 alpha-mannosidase 2199 assessed as reduction of mannose release using 4NP-mannopyranoside substrate
T1 sequence (Q8A5N9 whole entry): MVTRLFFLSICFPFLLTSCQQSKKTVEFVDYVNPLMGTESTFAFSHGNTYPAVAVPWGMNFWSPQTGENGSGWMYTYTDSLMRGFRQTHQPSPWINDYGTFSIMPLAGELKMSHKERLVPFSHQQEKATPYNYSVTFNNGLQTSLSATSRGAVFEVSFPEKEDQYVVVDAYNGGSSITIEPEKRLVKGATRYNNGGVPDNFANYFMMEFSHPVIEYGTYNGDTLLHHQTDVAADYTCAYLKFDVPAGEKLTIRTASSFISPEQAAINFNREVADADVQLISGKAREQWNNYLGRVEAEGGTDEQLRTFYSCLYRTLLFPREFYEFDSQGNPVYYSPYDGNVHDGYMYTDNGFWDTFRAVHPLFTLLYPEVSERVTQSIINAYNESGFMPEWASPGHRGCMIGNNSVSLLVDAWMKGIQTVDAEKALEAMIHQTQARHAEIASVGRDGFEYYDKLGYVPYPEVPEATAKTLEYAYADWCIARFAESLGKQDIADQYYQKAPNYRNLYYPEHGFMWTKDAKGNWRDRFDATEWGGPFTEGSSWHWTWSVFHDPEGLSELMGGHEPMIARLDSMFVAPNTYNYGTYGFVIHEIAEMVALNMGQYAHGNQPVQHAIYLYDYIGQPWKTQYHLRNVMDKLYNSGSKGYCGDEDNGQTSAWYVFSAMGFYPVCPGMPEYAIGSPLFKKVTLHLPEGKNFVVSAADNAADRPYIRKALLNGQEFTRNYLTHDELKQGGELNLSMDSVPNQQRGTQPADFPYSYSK
Outline: (§1)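 Recombinant enzymes expressed in E. coli. Bt3990 was purified by IMAC, anion exchange and size exclusion; Bt2199 by IMAC only. Ki was measured with at least five inhibitor concentrations at a substrate concentration ≪ Km for each enzyme. Ki was taken as the x-axis intercept of a plot of […] against inhibitor concentration.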

[2] = target: Alpha-1,2-mannosidase (BT_3990) (Bacteroides thetaiotaomicron, UniProt Q8A0N1); test: Inhibition of Bacteroides thetaiotaomicron GH92 alpha-mannosidase 3990 assessed as reduction of mannose release using 4NP-mannopyranoside substrate; outline: as §1
[3] = target: Alpha-1,2-mannosidase family protein (BT_1032) (Bacteroides thetaiotaomicron, UniProt Q8A8Y5); test: Inhibition of Bacteroides thetaiotaomicron GH92 alpha-mannosidase 1032 assessed as reduction of mannose release using 4NP-mannopyranoside substrate
Alpha-1,2-mannosidase family protein (BT_1032), sequence (Q8A8Y5 whole entry, change not shown): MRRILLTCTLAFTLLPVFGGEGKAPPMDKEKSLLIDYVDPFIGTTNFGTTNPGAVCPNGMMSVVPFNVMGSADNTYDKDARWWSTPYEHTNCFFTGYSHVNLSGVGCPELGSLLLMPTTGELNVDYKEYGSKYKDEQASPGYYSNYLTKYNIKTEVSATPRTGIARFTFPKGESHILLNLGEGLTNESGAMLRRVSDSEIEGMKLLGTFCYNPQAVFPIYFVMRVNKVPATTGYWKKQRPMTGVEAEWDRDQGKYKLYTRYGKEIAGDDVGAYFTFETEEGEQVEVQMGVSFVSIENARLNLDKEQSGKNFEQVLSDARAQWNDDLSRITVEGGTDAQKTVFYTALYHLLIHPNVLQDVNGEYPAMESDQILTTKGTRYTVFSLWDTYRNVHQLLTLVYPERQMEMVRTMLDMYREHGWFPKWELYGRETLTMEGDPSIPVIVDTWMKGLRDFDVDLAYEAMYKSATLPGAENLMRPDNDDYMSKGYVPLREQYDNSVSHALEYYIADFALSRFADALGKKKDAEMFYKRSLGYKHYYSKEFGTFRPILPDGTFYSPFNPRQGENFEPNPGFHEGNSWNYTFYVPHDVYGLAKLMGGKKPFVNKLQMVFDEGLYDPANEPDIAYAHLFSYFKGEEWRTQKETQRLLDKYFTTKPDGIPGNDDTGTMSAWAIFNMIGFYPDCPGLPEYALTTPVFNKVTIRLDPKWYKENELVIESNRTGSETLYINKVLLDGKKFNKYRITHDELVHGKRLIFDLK
Outline: (§2)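 Recombinant His-tagged GH92 enzymes were expressed in E. coli Tuner or B834 and purified by IMAC. Mannose release was measured at 37 °C in 100 mM MOPS, pH 7.0, with 2 mM CaCl2. The read-out was a coupled-enzyme mannose detection system with ATP and NADP+ at 1 mM, following NADPH at 340 nm. At least five inhibitor concentrations were tested, with substrate ≪ Km. Ki was taken from the x-intercept of […] versus inhibitor concentration.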

[4] = target: Alpha-1,2-mannosidase (BT_1878) (Bacteroides thetaiotaomicron, UniProt Q8A6K3); test: Inhibition of Bacteroides thetaiotaomicron GH92 alpha-mannosidase 1878 assessed as reduction of mannose release using 4NP-mannopyranoside substrate; outline: as §2
[5] = target: Alpha-1,2-mannosidase (BT_2948) (Bacteroides thetaiotaomicron, UniProt Q8A3K6); test: Inhibition of Bacteroides thetaiotaomicron GH92 alpha-mannosidase 2948 assessed as reduction of mannose release using 4NP-mannopyranoside substrate; outline: as §2
Alpha-1,2-mannosidase (BT_2948), sequence (Q8A3K6 whole entry, change not shown): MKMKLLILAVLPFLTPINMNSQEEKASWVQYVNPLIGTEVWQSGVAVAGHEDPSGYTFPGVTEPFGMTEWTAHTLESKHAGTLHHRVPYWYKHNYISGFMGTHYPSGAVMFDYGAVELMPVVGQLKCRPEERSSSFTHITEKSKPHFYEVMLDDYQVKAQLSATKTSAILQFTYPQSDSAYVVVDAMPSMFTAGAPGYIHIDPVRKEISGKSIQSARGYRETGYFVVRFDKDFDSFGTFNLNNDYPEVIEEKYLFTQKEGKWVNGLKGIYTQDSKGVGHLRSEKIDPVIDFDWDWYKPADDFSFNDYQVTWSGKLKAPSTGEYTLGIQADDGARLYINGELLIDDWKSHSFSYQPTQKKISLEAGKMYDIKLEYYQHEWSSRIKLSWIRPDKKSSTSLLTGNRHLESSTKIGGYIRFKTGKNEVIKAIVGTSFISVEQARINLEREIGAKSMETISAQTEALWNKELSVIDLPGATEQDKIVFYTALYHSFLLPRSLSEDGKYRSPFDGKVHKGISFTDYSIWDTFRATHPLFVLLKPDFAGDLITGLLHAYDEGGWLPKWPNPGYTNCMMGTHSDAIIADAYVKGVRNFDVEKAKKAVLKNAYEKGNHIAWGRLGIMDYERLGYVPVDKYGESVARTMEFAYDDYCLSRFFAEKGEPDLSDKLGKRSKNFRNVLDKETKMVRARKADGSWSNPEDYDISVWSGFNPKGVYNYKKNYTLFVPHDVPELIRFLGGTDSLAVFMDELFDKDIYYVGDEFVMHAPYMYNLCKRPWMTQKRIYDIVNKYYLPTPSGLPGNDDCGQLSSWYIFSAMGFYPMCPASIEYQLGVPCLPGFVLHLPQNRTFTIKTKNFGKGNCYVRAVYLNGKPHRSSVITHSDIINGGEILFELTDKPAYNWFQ

[6] = target: Alpha-1,2-mannosidase, putative (BT_3130) (Bacteroides thetaiotaomicron, UniProt Q8A325); test: Inhibition of Bacteroides thetaiotaomicron GH92 alpha-mannosidase 3130 assessed as reduction of mannose release using 4NP-mannopyranoside substrate; outline: as §2
Alpha-1,2-mannosidase, putative (BT_3130), sequence (Q8A325 whole entry, change not shown): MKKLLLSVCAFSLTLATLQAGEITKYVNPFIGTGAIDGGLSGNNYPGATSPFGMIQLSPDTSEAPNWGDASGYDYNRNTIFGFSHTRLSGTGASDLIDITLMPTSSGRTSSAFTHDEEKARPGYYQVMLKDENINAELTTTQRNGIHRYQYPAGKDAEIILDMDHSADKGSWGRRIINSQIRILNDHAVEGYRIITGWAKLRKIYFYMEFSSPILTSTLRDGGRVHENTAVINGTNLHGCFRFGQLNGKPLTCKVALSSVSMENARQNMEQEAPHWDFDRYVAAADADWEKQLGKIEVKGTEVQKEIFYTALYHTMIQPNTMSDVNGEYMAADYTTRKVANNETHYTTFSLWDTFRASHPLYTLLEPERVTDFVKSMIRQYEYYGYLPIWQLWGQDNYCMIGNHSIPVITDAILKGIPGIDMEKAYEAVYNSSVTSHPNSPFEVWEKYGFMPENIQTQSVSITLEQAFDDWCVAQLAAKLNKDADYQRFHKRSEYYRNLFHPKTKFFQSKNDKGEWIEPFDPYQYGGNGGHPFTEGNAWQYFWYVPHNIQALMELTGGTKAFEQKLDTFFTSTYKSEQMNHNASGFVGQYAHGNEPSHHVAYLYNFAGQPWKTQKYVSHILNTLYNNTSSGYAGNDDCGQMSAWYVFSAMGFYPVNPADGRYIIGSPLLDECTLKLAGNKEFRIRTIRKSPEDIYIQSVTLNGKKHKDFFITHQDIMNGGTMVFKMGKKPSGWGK

[7] = target: Alpha-1,2-mannosidase (BT_3784) (Bacteroides thetaiotaomicron, UniProt Q8A182); test: Inhibition of Bacteroides thetaiotaomicron GH92 alpha-mannosidase 3784 assessed as reduction of mannose release using 4NP-mannopyranoside substrate; outline: as §2
[8] = target: Alpha-1,2-mannosidase (BT_3858) (Bacteroides thetaiotaomicron, UniProt Q8A113); test: Inhibition of Bacteroides thetaiotaomicron GH92 alpha-mannosidase 3858 assessed as reduction of mannose release using 4NP-mannopyranoside substrate; outline: as §2
[9] = target: Glycoside hydrolase family 92 (BT_3962) (Bacteroides thetaiotaomicron, UniProt Q8A0Q9); test: Inhibition of Bacteroides thetaiotaomicron GH92 alpha-mannosidase 3962 assessed as reduction of mannose release using 4NP-mannopyranoside substrate; outline: as §2
[10] = target: Glycoside hydrolase family 92 (BT_3963) (Bacteroides thetaiotaomicron, UniProt Q8A0Q8); test: Inhibition of Bacteroides thetaiotaomicron GH92 alpha-mannosidase 3963 assessed as reduction of mannose release using 4NP-mannopyranoside substrate; outline: as §2
[11] = target: Alpha-1,2-mannosidase (BT_3965) (Bacteroides thetaiotaomicron, UniProt Q8A0Q6); test: Inhibition of Bacteroides thetaiotaomicron GH92 alpha-mannosidase 3965 assessed as reduction of mannose release using 4NP-mannopyranoside substrate; outline: as §2
Alpha-1,2-mannosidase (BT_3965), sequence (Q8A0Q6 whole entry, change not shown): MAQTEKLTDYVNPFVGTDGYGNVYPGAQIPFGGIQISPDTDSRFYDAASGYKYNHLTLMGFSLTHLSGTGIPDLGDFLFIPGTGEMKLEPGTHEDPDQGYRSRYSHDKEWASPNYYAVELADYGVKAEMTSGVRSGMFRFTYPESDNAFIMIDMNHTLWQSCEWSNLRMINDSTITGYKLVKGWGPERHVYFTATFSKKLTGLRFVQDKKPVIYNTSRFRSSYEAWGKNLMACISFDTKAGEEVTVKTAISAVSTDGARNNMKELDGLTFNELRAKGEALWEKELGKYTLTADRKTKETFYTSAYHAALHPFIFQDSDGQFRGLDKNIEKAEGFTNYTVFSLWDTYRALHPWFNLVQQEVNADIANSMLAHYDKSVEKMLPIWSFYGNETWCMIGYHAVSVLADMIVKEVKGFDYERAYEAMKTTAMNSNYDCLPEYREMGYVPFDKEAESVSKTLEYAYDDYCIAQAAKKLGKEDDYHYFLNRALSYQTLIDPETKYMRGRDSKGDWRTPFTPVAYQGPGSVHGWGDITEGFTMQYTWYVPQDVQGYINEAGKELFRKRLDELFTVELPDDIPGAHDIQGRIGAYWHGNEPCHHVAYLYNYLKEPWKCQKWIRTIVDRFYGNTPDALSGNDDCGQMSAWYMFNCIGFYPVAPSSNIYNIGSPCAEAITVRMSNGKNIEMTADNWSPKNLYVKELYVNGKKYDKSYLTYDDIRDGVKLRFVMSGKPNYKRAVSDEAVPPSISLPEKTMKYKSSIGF

[12] = target: Alpha-1,2-mannosidase (BT_3991) (Bacteroides thetaiotaomicron, UniProt Q8A0N0); test: Inhibition of Bacteroides thetaiotaomicron GH92 alpha-mannosidase 3991 assessed as reduction of mannose release using 4NP-mannopyranoside substrate; outline: as §2
[13] = target: Alpha-1,2-mannosidase (BT_3994) (Bacteroides thetaiotaomicron, UniProt Q8A0M7); test: Inhibition of Bacteroides thetaiotaomicron GH92 alpha-mannosidase 3994 assessed as reduction of mannose release using 4NP-mannopyranoside substrate; outline: as §2
Alpha-1,2-mannosidase (BT_3994), sequence (Q8A0M7 whole entry, change not shown): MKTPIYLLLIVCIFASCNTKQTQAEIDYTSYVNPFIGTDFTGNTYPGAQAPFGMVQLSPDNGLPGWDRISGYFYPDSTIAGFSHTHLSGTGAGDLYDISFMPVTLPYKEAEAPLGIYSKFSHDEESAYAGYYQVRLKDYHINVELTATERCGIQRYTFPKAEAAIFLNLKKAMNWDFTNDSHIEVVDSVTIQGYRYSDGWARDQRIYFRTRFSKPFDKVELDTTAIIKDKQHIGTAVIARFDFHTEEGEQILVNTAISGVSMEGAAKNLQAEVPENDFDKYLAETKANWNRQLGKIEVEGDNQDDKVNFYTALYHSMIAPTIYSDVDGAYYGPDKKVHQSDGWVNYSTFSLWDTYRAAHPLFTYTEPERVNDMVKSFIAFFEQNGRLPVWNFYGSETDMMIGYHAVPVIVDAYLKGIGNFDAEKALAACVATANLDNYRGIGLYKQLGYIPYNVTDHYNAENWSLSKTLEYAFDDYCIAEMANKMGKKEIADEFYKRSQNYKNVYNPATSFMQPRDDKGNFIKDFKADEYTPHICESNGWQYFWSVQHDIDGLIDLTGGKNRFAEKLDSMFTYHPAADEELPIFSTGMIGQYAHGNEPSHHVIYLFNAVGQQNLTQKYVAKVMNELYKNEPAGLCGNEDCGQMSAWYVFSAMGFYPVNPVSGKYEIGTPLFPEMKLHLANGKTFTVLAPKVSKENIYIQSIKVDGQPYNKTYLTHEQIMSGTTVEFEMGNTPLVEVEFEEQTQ

[14] = target: Alpha-1,2-mannosidase, putative (BT_4073) (Bacteroides thetaiotaomicron, UniProt Q8A0E8); test: Inhibition of Bacteroides thetaiotaomicron GH92 alpha-mannosidase 4073 assessed as reduction of mannose release using 4NP-mannopyranoside substrate; outline: as §2
[15] = target: Alpha-1,2-mannosidase (BT_4092) (Bacteroides thetaiotaomicron, UniProt Q8A0C9); test: Inhibition of Bacteroides thetaiotaomicron GH92 alpha-mannosidase 4092 assessed as reduction of mannose release using 4NP-mannopyranoside substrate; outline: as §2
Alpha-1,2-mannosidase (BT_4092), sequence (Q8A0C9 whole entry, change not shown): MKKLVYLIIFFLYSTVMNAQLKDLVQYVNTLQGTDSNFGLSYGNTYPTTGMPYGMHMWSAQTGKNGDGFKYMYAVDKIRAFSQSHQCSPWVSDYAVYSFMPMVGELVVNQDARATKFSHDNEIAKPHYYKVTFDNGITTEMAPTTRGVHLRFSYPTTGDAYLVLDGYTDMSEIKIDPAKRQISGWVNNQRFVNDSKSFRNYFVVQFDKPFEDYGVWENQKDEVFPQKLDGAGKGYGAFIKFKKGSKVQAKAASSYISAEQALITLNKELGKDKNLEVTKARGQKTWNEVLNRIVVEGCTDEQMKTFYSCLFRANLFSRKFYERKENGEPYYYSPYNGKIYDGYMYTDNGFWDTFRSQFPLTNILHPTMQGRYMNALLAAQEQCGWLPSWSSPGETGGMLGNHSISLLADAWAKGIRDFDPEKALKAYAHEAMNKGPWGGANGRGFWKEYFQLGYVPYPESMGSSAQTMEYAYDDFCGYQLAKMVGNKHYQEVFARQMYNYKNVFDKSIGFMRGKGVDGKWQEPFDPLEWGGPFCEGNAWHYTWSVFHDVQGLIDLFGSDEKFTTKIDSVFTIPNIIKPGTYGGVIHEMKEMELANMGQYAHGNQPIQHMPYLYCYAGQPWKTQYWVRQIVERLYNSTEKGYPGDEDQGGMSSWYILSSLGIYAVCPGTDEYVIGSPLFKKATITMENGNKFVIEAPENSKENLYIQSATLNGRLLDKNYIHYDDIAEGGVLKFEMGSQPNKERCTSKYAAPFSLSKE

[16] = target: Alpha-1,2-mannosidase family protein (BT_4093) (Bacteroides thetaiotaomicron, UniProt Q8A0C8); test: Inhibition of Bacteroides thetaiotaomicron GH92 alpha-mannosidase 4093 assessed as reduction of mannose release using 4NP-mannopyranoside substrate; outline: as §2

Row | SMILES | pKi [1] | pKi [2] | pKi [3] | pKi [4] | pKi [5] | pKi [6] | pKi [7] | pKi [8] | pKi [9] | pKi [10] | pKi [11] | pKi [12] | pKi [13] | pKi [14] | pKi [15] | pKi [16]
1 | OC[C@H]1NC[C@@H](O)[C@@H](O)[C@@H]1O [DEOXYMANNOJIRIMYCIN] | 1.89 | 1.92 |  |  |  |  |  |  |  |  |  |  |  |  |  | 
2 | OC[C@@H]1[C@@H](O)[C@H](O)[C@H](O)c2nccn21 [MANNOIMIDAZOLE] | 4.05 |  | 3.22 | 2.74 | 4.15 | 6.00 | 2.24 | 3.59 | 3.57 | 3.10 | 6.40 | 4.34 | 4.37 | 3.44 | 2.80 | 3.07
